From ChEMBL document CHEMBL1275497, “Genetic and structural insights into the dissemination potential of the extremely broad-spectrum class A beta-lactamase KPC-2 identified in an Escherichia coli strain and an Enterobacter cloacae strain isolated from the same patient in France” (2008)
In brackets after ≈: the same amount, converted by molar mass.

Assays:
Escherichia coli [1] = test: Activity of Escherichia coli 2138 beta-lactamase KPC-2 by spectrophotometry
Summary of the method: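 KPC-2 was expressed in E. coli BL21(DE3) grown in LB with 50 µg/ml kanamycin and induced with 0.4 mM IPTG. It was purified by Q Sepharose, then Bioscale S cation exchange with a 0–1 M NaCl gradient in 40 mM Bis-Tris pH 5.9, then Superdex 75. Km and kcat were measured spectrophotometrically at 37°C in 50 mM phosphate buffer, pH 7.0, using previously described absorption coefficients.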

Escherichia coli [2] = test: Antimicrobial activity against Escherichia coli J53 by Etest method; format: functional
Escherichia coli [3] = test: Antimicrobial activity against blaKPC-2 and blaTEM-1 Escherichia coli 2138 by Etest method in presence of beta-lactamase inhibitor clavulanic acid; format: functional
Summary of the method: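 MIC read by Etest on the clinical E. coli isolate recovered from a patient hospitalized in France.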

Escherichia coli [4] = test: Antimicrobial activity against Escherichia coli TOP10 harboring blaKPC-2 and blaTEM-1 gene by Etest method in presence of beta-lactamase inhibitor clavulanic acid; format: functional
Summary of the method: (§1)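 MIC by Etest on E. coli Top10 host and its transformants. Transformants were obtained by electroporating plasmid DNA extracted from the clinical E. coli isolate.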

Enterobacter cloacae [5] = test: Antimicrobial activity against blaKPC-2, blaKLUC-2 and blaTEM-1 producing Enterobacter cloacae 7506 by Etest method; format: functional
Enterobacter cloacae [6] = test: Antimicrobial activity against blaKPC-2, blaKLUC-2 and blaTEM-1 producing Enterobacter cloacae 7506 by Etest method in presence of beta-lactamase inhibitor clavulanic acid; format: functional
Escherichia coli [7] = test: Antimicrobial activity against Escherichia coli J53 harboring blaKPC-2 and blaTEM-1 by Etest method; format: functional
Summary of the method: (§2)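 Strain is an E. coli J53 (rifampin-resistant) transconjugant from E. cloacae 7506. Donor and recipient were mixed at 1:1 and 4:1, shaken in brain heart infusion at 37°C for 3 h, then held on a filter on BHI agar for 18 h at 37°C. Transconjugants were selected on LB agar with ampicillin 100 µg/ml, ticarcillin 50 µg/ml and rifampin 1000 µg/ml. MICs were read by Etest.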

Escherichia coli [8] = test: Antimicrobial activity against blaKPC-2 and blaTEM-1 producing Escherichia coli 2138 by Etest method; format: functional
Escherichia coli [9] = test: Antimicrobial activity against Escherichia coli TOP10 by Etest method; format: functional
Escherichia coli [10] = test: Antimicrobial activity against Escherichia coli TOP10 by Etest method in presence of beta-lactamase inhibitor clavulanic acid; format: functional; summary of the method: as §1
Escherichia coli [11] = test: Antimicrobial activity against Escherichia coli TOP10 harboring blaKPC-2 and blaTEM-1 gene by Etest method; format: functional
Summary of the method: (§3)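 Strain is an E. coli Top10 transformant obtained by electroporation of plasmid DNA extracted from E. coli 2138. MICs were read by Etest.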

Escherichia coli [12] = test: Antimicrobial activity against Escherichia coli J53 by Etest method in presence of beta-lactamase inhibitor clavulanic acid; format: functional
Summary of the method: (§4)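 MIC by Etest on E. coli J53 (Rifr) recipient and its transconjugants. Transconjugants came from liquid and solid mating at 1:1 and 4:1 recipient:donor ratios in brain heart infusion (37°C, 3 h), then filter mating for 18 h at 37°C. Selection was on LB agar with ampicillin (100 µg/ml), ticarcillin (50 µg/ml) and rifampin (1000 µg/ml).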

Escherichia coli [13] = test: Antimicrobial activity against Escherichia coli J53 harboring blaKPC-2 and blaTEM-1 gene by Etest method in presence of beta-lactamase inhibitor clavulanic acid; format: functional; summary of the method: as §4
Escherichia coli [14] = test: Antimicrobial activity against blaKPC-2 producing Escherichia coli DH5alpha by Etest method; settings: DH5[alpha]
Escherichia coli [15] = test: Antimicrobial activity against blaKPC-2 and blaTEM-1 producing Escherichia coli 2138 by Etest method in presence of beta-lactamase inhibitor Tazobactam; format: functional
Enterobacter cloacae [16] = test: Antimicrobial activity against blaKPC-2, blaKLUC-2 and blaTEM-1 producing Enterobacter cloacae 7506 by Etest method in presence of beta-lactamase inhibitor Tazobactam; format: functional
Escherichia coli [17] = test: Antimicrobial activity against Escherichia coli J53 harboring blaKPC-2 and blaTEM-1 gene by Etest method in presence of beta-lactamase inhibitor Tazobactam; format: functional; summary of the method: as §2
Escherichia coli [18] = test: Antimicrobial activity against Escherichia coli TOP10 by Etest method in presence of beta-lactamase inhibitor Tazobactam; format: functional
Escherichia coli [19] = test: Antimicrobial activity against Escherichia coli TOP10 harboring blaKPC-2 and blaTEM-1 gene by Etest method in presence of beta-lactamase inhibitor Tazobactam; format: functional; summary of the method: as §3
Escherichia coli [20] = test: Antimicrobial activity against Escherichia coli J53 by Etest method in presence of beta-lactamase inhibitor Tazobactam; format: functional

| SMILES | Km (Escherichia coli [1]) [µM] | kcat (Escherichia coli [1]) [s⁻¹] | MIC (Escherichia coli [2]) [µg/mL] | MIC (Enterobacter cloacae [5]) [µg/mL] | MIC (Escherichia coli [7]) [µg/mL] | MIC (Escherichia coli [8]) [µg/mL] | MIC (Escherichia coli [9]) [µg/mL] | MIC (Escherichia coli [11]) [µg/mL] | further results |
| --- | --- | --- | --- | --- | --- | --- | --- | --- | --- |
| CC(=O)OCC1=C(C(=O)O)N2C(=O)[C@@H](NC(=O)Cc3cccs3)[C@H]2SC1 | 141 | 106 |  |  |  |  |  |  |  |
| CC1(C)S[C@@H]2[C@H](NC(=O)Cc3ccccc3)C(=O)N2[C@H]1C(=O)O | 44 | 45 |  |  |  |  |  |  |  |
| CC1(C)S[C@@H]2[C@H](NC(=O)[C@H](N)c3ccccc3)C(=O)N2[C@H]1C(=O)O | 29 | 20 |  |  |  |  |  |  |  |
| CO/N=C(\C(=O)N[C@@H]1C(=O)N2C(C(=O)O)=C(COC(N)=O)CS[C@H]12)c1ccco1 | 160 | 66 |  |  |  |  |  |  |  |
| CO/N=C(\C(=O)N[C@@H]1C(=O)N2C(C(=O)[O-])=C(C[n+]3cccc4c3CCC4)CS[C@H]12)c1csc(N)n1 | 251 | 12 |  |  |  |  |  |  |  |
| CC1(C)S[C@@H]2[C@H](NC(=O)[C@H](N)c3ccc(O)cc3)C(=O)N2[C@H]1C(=O)O [AMOXICILLIN] |  |  | 3 (≈ 8.21 µM) | > 256 | > 256 | > 256 | 3 (≈ 8.21 µM) | > 256 | MIC (Escherichia coli [3]): 24 µg/mL; MIC (Escherichia coli [4]): 48 µg/mL; MIC (Enterobacter cloacae [6]): 96 µg/mL; MIC (Escherichia coli [10]): 2 µg/mL; MIC (Escherichia coli [12]): 2 µg/mL; MIC (Escherichia coli [13]): 16 µg/mL |
| C[C@H]1[C@H](NC(=O)/C(=N\OC(C)(C)C(=O)O)c2csc(N)n2)C(=O)N1S(=O)(=O)O [AZTREONAM] | 35 | 3 | < 0.016 |  | 8 (≈ 18.4 µM) | 64 (≈ 147 µM) | 0.047 (≈ 0.108 µM) | 24 (≈ 55.1 µM) |  |
| CO/N=C(\C(=O)N[C@@H]1C(=O)N2C(C(=O)O)=C(COC(C)=O)CS[C@H]12)c1csc(N)n1 [CEFOTAXIME] | 174 | 66 | 0.032 (≈ 0.0703 µM) | > 32 | 4 (≈ 8.78 µM) | 16 (≈ 35.1 µM) | 0.047 (≈ 0.103 µM) | 12 (≈ 26.3 µM) |  |
| CC(C)(O/N=C(\C(=O)N[C@@H]1C(=O)N2C(C(=O)[O-])=C(C[n+]3ccccc3)CS[C@H]12)c1csc(N)n1)C(=O)O [CEFTAZIDIME] |  |  | 0.064 (≈ 0.117 µM) | 32 (≈ 58.5 µM) | 2 (≈ 3.66 µM) | 8 (≈ 14.6 µM) | 0.19 (≈ 0.348 µM) | 6 (≈ 11 µM) | MIC (Escherichia coli [14]): 32 µg/mL (≈ 58.5 µM) |
| C[C@@H](O)[C@H]1C(=O)N2C(C(=O)O)=C(SCCNC=N)C[C@H]12 [IMIPENEM ANHYDROUS] | 88 | 20 | 0.094 (≈ 0.314 µM) | 3 (≈ 10 µM) | 0.5 (≈ 1.67 µM) | 3 (≈ 10 µM) | 0.19 (≈ 0.635 µM) | 1.5 (≈ 5.01 µM) |  |
| CCN1CCN(C(=O)N[C@@H](C(=O)N[C@@H]2C(=O)N3[C@@H]2SC(C)(C)[C@@H]3C(=O)O)c2ccccc2)C(=O)C1=O [PIPERACILLIN] | 51 | 40 | 0.38 (≈ 0.734 µM) | > 256 | > 256 | > 256 | 0.75 (≈ 1.45 µM) | > 256 | MIC (Escherichia coli [15]): > 256 µg/mL; MIC (Enterobacter cloacae [16]): > 256 µg/mL; MIC (Escherichia coli [17]): > 256 µg/mL; MIC (Escherichia coli [18]): 0.75 µg/mL; MIC (Escherichia coli [19]): > 256 µg/mL; MIC (Escherichia coli [20]): 0.38 µg/mL |
| CC1(C)S[C@@H]2[C@H](NC(=O)[C@H](C(=O)O)c3ccsc3)C(=O)N2[C@H]1C(=O)O [TICARCILLIN] |  |  | 1.5 (≈ 3.9 µM) | > 256 | > 256 | > 256 | 1.5 (≈ 3.9 µM) | > 256 |  |
